Screening results from PubChem.
MrgX1 antag: antagonists of human MrgX1 receptor; Q96LB2; MRGX1-HEK293 calcium flux, Fluo-4, BAM8-22 antagonism; hits give low values; B-score at 10 µM; 310,000 tested, 1.3% active; AID 588676;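 active = calcium-response B-score plate-corrected more than 3 library SD below zero, starting fluorescence within 5 deviations, no agonist response on first addition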;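 note: peak minus trough fluorescence over baseline after final BAM8-22 challenge near maximal dose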
Target sequence (Q96LB2 whole entry, looked up): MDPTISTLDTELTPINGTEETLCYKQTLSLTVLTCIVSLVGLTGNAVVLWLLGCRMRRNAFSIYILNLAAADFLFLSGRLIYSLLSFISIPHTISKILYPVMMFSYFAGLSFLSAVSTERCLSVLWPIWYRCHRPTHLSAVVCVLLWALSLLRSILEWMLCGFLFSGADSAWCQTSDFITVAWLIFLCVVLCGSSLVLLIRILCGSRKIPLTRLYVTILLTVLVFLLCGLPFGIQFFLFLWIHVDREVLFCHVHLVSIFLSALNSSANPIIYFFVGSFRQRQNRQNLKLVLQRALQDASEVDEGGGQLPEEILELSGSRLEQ
RGS4 pot: potentiators or activators of RGS4. HEK293 M3R/inducible RGS4, carbachol calcium flux Fluo4; hits give low values. B-score at 10 µM. 310,000 tested, 0.92% active;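 active = B-score of the integrated calcium signal more than 4 SD below the library mean, with starting fluorescence not abnormally high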;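 note: negative B-score means reduced calcium response which marks RGS4 activation or potentiation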
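Reagent: ECmax carbachol challenge; Test system: M3R-expressing HEK293 line, RGS4 induced by doxycycline; Schedule: overnight RGS4 induction, 30 min dye load 37 °C, 20 min compound RT; Detection: calcium dye Fluo4 fluorescence; Read-out: Agonist-evoked peak-minus-minimum fluorescence over baseline, integrated ratio, B score.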
MrgX1 ag: human MrgX1 receptor agonism, primary screen; Q96LB2; MrgX1-HEK293 cells, Fluo-4 calcium fluorescence, agonist mode; hits give high values; B-score at 10 µM; 310,000 tested, 0.44% active;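 active = calcium response B-score plate-corrected fluorescence ratio at least 3 library SD, with starting fluorescence B-score inside 5 SD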
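Material – MrgX1-expressing HEK293 cells · Input – 15,000 cells seeded per well · Dosing – compound as first of three additions · Times – overnight seeding, then 1 h dark dye loading · Measured by – kinetic Fluo-4 NW fluorescence of intracellular calcium · Read-out – B-scored fluorescence response ratio · Benchmarks – positive and negative control wells on each plate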
MrgX1 allo act: human MrgX1 positive allosteric modulation, primary screen. 310,000 tested, 0.63% active. Q96LB2. B-score at 10 µM. MrgX1-HEK293, Fluo-4 calcium flux, FDSS; hits give high values. AID 588675;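 active = plate-corrected calcium response at least 3 library SD above typical, normal starting fluorescence, not activating the receptor alone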;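 note: compound read alongside a low EC10 to EC30 dose of BAM8-22 agonist; peak minus trough fluorescence over baseline measured at the second addition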
RGS4 inh: inhibitors of human RGS4. P49798. B-score at 10 µM. HEK293 M3R/RGS4 inducible, Fluo-4 calcium flux; hits give high values; triggered by carbachol at its EC20. 310,000 tested, 0.45% active;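 active = B-score, a plate-corrected calcium signal, over three deviations above library mean, with baseline fluorescence within five deviations of library mean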;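 note: RGS4 expression induced by doxycycline in cells with stable M3 receptor; B-score is computed from the integrated fluorescence ratio over baseline after carbachol; higher B-score means a larger calcium signal and so more RGS4 inhibition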
Target sequence (P49798 whole entry, looked up): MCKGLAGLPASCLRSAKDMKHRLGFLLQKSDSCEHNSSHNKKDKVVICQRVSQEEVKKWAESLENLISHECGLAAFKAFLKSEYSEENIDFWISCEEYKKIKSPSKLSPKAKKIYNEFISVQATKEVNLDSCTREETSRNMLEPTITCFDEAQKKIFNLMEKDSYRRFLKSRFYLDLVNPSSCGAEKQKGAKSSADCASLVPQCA
Numbers stand for hits; . = inactive; / = no result shown. Only some compounds are listed: those with a hit (about 3.5% of all), similar ones and a draw of the others.

SMILES | MrgX1 antag | RGS4 pot | MrgX1 ag | MrgX1 allo act | RGS4 inh
Cc1ccc(C2=NC3(CCCCC3)NC2=S)cc1 | . | . | . | . | .
CC1=CC2=NC(=O)/C(=C\c3cc(C)n(-c4ccccc4F)c3C)C(=N)N2O1 | . | . | . | . | .
Cc1ccc2c(c1)N(CCC(=O)NCCCOC(C)C)C(=O)C(C)O2 (centres undefined) | . | . | . | . | .
Cc1ccc(NCc2n[nH]c(=S)n2Cc2ccccc2)cc1Cl | / | . | / | / | .
CN1CCN(C(=O)c2ccc(N(Cc3ccc(Cl)cc3)S(C)(=O)=O)cc2)CC1 | . | . | . | . | .
CCOC(=O)C1(Cc2cccc(Cl)c2)CCCN(C(=O)CCN2CCCC2=O)C1 (centres undefined) | . | . | . | . | .
O=C(Nc1cccc(-c2csc(-c3ccccc3)n2)c1)c1cccs1 | . | -7.1 | . | . | .
Cc1ccc(C2C3=C(CC(C)(C)CC3=O)NC3=C2C(=O)c2ccccc23)cc1 (centres undefined) | . | . | . | . | .
COc1cc(N=c2ssnc2Cl)cc(OC)c1OC | . | . | 32 | . | .
O=C(CNC(=O)c1ccc([N+](=O)[O-])cc1)c1ccccc1 | . | . | . | . | .
Cc1cc(=O)[nH]c(SCC(=O)c2ccc(F)c(C)c2)n1 | . | . | . | . | .
CCN1CCN(c2ncc(C(=O)Nc3cc(Cl)c(OC)cc3OC)c3ccccc23)CC1 | / | -7.3 | / | / | .
CC(=O)n1c(-c2ccccc2)c(CO)c2ccccc21 | . | . | . | 21.6 | .
O=C(O)C1Sc2[nH]c(=O)sc2C2c3cc(Cl)ccc3OC(=O)C12 (centres undefined) | . | . | . | . | .
COc1ccc(C2=CC(=O)CC(c3ccc(F)cc3)C2)cn1 (centres undefined) | . | . | . | 10 | .
Cc1cc(C)c2c(=O)n(CC(=O)NCCCN3CCN(c4ccccc4F)CC3)sc2n1 | . | -9.6 | . | . | .
CCOC(=O)Cn1cc(Cl)cc(C(=O)Nc2ccccc2)c1=O | . | . | . | . | .
CCOP(=O)(OCC)C(NC(=O)Nc1ccc(C)c(Cl)c1)c1ccccc1 (centres undefined) | -7.8 | . | . | . | .
Nc1nnnn1/N=C/C=C/c1ccccc1 | . | . | . | . | .
CC1CCC(NC(=O)C2COc3ccccc3O2)CC1 (centres undefined) | . | . | . | . | .
Cc1ccc(C2C(C#N)=C(N)SC(N)=C2C#N)o1 | -7.3 | . | . | . | .
Cc1ccc(/C=N/NC(=O)c2nc3nc(C)cc(C)n3n2)cc1 | -4.7 | . | . | . | .
OC1CCC(NC(=S)Nc2ccc(SC(F)F)cc2)CC1 (centres undefined) | . | . | . | . | .
CC(NC(=O)COC(=O)CCc1nc(=O)c2ccccc2n1C)c1ccccc1 (centres undefined) | . | . | . | . | .
O=C(CCCn1c(=S)[nH]c2cc3c(cc2c1=O)OCO3)N1CCc2ccccc2C1 | . | . | . | . | .
SMILES | MrgX1 antag | RGS4 pot | MrgX1 ag | MrgX1 allo act | RGS4 inh
Cc1cc(C)c(NC(=O)c2cccc3c2C(=O)N(C2CCCCC2)C3)c(C)c1 | . | . | . | . | .
C[N+]1(CCOC(=O)C2(c3ccccc3)CCCC2)CCCCC1 | . | -7.47 | . | . | .
CCOC(=O)C1(CCSC)NC(c2ccco2)C2C(=O)N(C)C(=O)C21 (centres undefined) | . | . | . | . | .
O=C(c1cc([N+](=O)[O-])cc([N+](=O)[O-])c1)N1CCOCC1 | . | . | . | . | .
COc1ccccc1NC(=O)CN(Cc1ccco1)C(=O)c1cc2ccccc2o1 | . | . | . | . | .
COc1ccc(C(=O)NNC(=O)C2CCCN(C3CC(=O)N(c4ccccc4)C3=O)C2)cc1 (centres undefined) | . | . | . | . | .
O=C1OC(c2cccs2)=N/C1=C\c1ccc(-c2cccc(Cl)c2)o1 | -5.11 | . | . | . | .
C#CCOCCOCCOCCNc1nc(N2CCN(C(=O)CCCCCCCCCCNC(=O)[C@@H](CCC(=O)O)n3cc(CCCCCN)nn3)CC2)nc(N2CCN(C(=O)CCCCCCCCCCNC(=O)[C@H](CCCCN)n3cc(C[C@@H](C)CC)nn3)CC2)n1 | . | / | 70 | . | /
Cc1ccc(SCC(=O)Nc2ccc(N3CCN(C)CC3)c(F)c2)c(C)c1 | . | -7.6 | . | . | .
COc1ccc(NC(=S)N(CCCN2CCCC2)Cc2ccco2)cc1 | . | . | . | . | .
CCOC(=O)C1C(=O)C=C(c2ccc(Br)cc2)CC1c1ccco1 (centres undefined) | -5.74 | . | . | . | .
COc1ccc(/C=C/C(=O)c2ccc3ccccc3c2O)cc1CN1CCOCC1 | -4.7 | . | . | . | .
Cc1ccc(N=C(NO)c2nonc2N)c(C)c1 | . | . | . | . | .
CC(C)[N+](C)(CCOC(=O)C1c2ccccc2Oc2ccccc21)C(C)C | . | -8.5 | . | . | .
Cc1cc(/C=N/n2cnnc2)c(C)n1-c1ccc(OCc2ccc(Cl)cc2Cl)cc1 | . | -8.27 | . | . | .
CSc1cccc(CN2CCC(n3nccc3NC(=O)C3CC3)CC2)c1 | . | . | . | . | .
Nc1nc(-c2ccco2)nn1S(=O)(=O)c1ccc(Cl)cc1 | . | . | . | . | .
CCOc1ccc(NC(=O)CN(C)C(=O)c2ccc3nc(CC)c(CC)nc3c2)cc1OCC | . | . | . | 7.45 | .
N#CC1CC(c2ccc([N+](=O)[O-])cc2)=NN1c1ccc([N+](=O)[O-])cc1 (centres undefined) | -6.2 | . | . | . | .
COc1ccc(C(=O)/C=C/c2ccc(N3CCCCC3)c([N+](=O)[O-])c2)c(OC)c1 | . | . | . | 14 | .
Cn1c(O)c(/C=N/NC(=O)c2cc3ccccc3cc2O)c2ccccc21 | . | -7.59 | 49.8 | . | .
Oc1ccc(C=NCCc2ccccc2)cc1 | . | . | . | . | .
O=C(NC(=S)Nc1ccccc1N1CCCCC1)c1ccc(F)cc1Cl | . | -7 | . | . | .
CN1CCC=C(C(=O)N2c3ccccc3Sc3ccc(Cl)cc32)C1 | . | -10 | . | . | .
CC(C)CS(=O)(=O)C1=NN2C(=N)/C(=C\c3ccc(OC(=O)c4ccco4)cc3)C(=O)N=C2S1 | . | . | 29 | . | .
C=CCN1C=CC=C/C1=C1\SC(=S)N(C)C1=O | . | -8.3 | . | . | .
C#CCOCCOCCOCCNc1nc(N2CCN(C(=O)CCCCCCCCCCNC(=O)[C@@H](CCSC)n3cc(CCO)nn3)CC2)nc(N2CCN(C(=O)CCCCCCCCCCNC(=O)[C@H]([C@@H](C)CC)n3cc(CCCCCN)nn3)CC2)n1 | . | / | . | 15 | /
O=C(/C=C/c1cccs1)NC(=S)NNC(=O)c1ccccc1O | . | . | 63 | . | .
CN(C)S(=O)(=O)n1cc(/C=C(\NC(=O)c2ccccc2F)C(=O)NCCCn2ccnc2)c2ccccc21 | / | -9.6 | / | / | .
